Test results from ChEMBL document CHEMBL4266062, “Discovery of JND3229 as a New EGFRC797S Mutant Inhibitor with In Vivo Monodrug Efficacy” (ACS Med Chem Lett, 2018).
Activity calls are given as the source filed them. The calls are words filed in the database; no cut-off is given here.

Columns and labels:
BaF3 [1] = experiment: Antiproliferative activity against mouse BAF3 cells harboring EGFR L858R/T790M/C797S mutant after 72 hrs by resazurin dye based assay; type: functional, cell-based; settings: BaF3, 72 h
BaF3 [2] = experiment: Antiproliferative activity against mouse BAF3 cells harboring EGFR 19D/T790M/C797S mutant after 72 hrs by resazurin dye based assay; type: functional, cell-based; settings: BaF3, 72 h
NCI-H1975 = experiment: Antiproliferative activity against human NCI-H1975 cells harboring EGFR L858R/T790M mutant after 72 hrs by resazurin dye based assay; type: functional, cell-based; settings: NCI-H1975, 72 h
[3] = target: Epidermal growth factor receptor (Homo sapiens, UniProt P00533, L858R/T790M); experiment: Inhibition of recombinant human EGFR T790M/L858R double mutant using poly (Glu,Tyr) 4:1 as substrate after 1 hr by ELISA
Epidermal growth factor receptor (Homo sapiens, UniProt P00533, L858R/T790M), sequence (P00533 25-1210 T790M/L858R limits assumed): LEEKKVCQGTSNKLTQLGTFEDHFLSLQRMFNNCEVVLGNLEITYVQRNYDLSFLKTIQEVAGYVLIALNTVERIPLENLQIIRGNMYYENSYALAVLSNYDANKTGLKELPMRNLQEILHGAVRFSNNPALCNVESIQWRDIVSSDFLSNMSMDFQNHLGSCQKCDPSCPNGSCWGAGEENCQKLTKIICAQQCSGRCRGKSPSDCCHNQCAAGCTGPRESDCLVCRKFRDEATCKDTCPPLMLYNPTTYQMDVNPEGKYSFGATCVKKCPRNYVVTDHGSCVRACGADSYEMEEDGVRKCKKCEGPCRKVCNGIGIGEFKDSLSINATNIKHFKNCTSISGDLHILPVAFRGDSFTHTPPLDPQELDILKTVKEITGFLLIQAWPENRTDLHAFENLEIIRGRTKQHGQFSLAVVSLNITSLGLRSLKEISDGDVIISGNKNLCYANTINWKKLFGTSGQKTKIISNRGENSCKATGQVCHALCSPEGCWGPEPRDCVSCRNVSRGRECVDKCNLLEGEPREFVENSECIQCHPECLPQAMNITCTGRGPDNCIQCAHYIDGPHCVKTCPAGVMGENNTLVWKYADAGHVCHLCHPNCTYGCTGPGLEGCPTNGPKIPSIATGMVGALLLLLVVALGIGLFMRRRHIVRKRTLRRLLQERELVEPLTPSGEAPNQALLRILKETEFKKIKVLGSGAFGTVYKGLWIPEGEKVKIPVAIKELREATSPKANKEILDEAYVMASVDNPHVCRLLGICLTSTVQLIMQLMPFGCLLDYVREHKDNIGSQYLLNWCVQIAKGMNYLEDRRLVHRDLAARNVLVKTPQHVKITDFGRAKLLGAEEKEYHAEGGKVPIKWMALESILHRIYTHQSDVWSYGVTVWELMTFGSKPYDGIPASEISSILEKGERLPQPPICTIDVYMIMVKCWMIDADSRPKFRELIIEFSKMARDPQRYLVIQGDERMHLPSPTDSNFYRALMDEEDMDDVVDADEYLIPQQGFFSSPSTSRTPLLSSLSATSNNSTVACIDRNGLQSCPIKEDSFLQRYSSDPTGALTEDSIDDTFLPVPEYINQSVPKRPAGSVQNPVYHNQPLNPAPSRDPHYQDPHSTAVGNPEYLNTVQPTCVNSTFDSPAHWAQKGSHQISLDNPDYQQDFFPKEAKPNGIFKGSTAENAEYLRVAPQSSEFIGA

[4] = target: Epidermal growth factor receptor (Homo sapiens, UniProt P00533, C797S/L858R/T790M); experiment: Inhibition of recombinant human C-terminal His-tagged/N-terminal GST-tagged EGFR (668 to 1210 residues) T790M/L858R/C797S mutant using poly (Glu,Tyr) 4:1 as substrate after 1 hr by ELISA
Epidermal growth factor receptor (Homo sapiens, UniProt P00533, C797S/L858R/T790M), sequence (P00533 25-1210 T790M/C797S/L858R limits assumed): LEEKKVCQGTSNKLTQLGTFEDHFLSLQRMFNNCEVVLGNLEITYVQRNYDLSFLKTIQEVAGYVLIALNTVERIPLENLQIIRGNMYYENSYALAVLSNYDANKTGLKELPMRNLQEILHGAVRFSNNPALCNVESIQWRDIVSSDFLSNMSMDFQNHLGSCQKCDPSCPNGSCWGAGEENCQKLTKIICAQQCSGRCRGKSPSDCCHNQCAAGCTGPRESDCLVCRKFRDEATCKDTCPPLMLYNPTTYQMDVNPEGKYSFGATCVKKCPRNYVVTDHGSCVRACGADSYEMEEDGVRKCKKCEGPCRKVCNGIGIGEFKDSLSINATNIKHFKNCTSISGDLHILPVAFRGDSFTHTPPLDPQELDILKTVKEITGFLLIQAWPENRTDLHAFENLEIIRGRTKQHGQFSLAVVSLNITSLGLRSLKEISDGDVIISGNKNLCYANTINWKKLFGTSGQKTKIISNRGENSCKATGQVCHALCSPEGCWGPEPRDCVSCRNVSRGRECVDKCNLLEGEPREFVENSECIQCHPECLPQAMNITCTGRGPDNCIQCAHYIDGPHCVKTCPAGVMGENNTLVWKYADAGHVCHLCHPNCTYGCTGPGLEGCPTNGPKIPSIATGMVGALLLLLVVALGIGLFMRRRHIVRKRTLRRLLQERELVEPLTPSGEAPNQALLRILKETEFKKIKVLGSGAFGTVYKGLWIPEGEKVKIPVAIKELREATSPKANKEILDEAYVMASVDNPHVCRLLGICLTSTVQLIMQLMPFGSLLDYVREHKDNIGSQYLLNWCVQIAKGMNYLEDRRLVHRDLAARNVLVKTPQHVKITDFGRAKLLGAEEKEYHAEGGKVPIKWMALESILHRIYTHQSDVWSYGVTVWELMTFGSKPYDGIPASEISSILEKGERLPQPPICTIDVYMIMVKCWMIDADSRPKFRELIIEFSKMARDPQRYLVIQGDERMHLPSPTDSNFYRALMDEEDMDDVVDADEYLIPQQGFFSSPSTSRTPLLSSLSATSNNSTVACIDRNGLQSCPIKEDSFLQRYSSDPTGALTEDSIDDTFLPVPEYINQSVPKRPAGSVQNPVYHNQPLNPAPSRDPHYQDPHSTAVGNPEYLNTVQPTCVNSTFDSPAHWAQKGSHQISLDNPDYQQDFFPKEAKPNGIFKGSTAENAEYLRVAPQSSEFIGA

BaF3 [5] = experiment: Antitumor activity against mouse BAF3 cells harboring EGFR 19D/T790M/C797S mutant implanted in Balb/c mouse assessed as tumor growth inhibition at 60 mg/kg, po administered once daily via gavage for 10 days co-treated with cetuximab once every other day relative to control; type: functional; settings: 240 h, read-out: TGI
In short: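 Same BaF3-EGFR19D/T790M/C797S xenograft in BALB/c mice (n = 6). Positive-control regimen: 60 mg/kg in 10% NMP/90% PEG300 by oral gavage once daily, plus cetuximab 1 mg/kg in 0.9% NaCl/water ip every other day. Relative tumor volume measured every 2–3 days. TGI taken on the final treatment day versus control; Student's t test.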

[6] = system: Epidermal growth factor receptor (Homo sapiens), P00533 [L858R,T790M,C797S]; experiment: Inhibition of EGFR T790M/L858R/C797S mutant (unknown origin) expressed in mouse BAF3 cells assessed as reduction in EGF-induced receptor phosphorylation preincubated for 2 hrs followed by EGF stimulation for 15 mins by Western blot analysis; type: cell-based
Epidermal growth factor receptor (Homo sapiens), P00533 [L858R,T790M,C797S], sequence (P00533 whole entry T790M/C797S/L858R): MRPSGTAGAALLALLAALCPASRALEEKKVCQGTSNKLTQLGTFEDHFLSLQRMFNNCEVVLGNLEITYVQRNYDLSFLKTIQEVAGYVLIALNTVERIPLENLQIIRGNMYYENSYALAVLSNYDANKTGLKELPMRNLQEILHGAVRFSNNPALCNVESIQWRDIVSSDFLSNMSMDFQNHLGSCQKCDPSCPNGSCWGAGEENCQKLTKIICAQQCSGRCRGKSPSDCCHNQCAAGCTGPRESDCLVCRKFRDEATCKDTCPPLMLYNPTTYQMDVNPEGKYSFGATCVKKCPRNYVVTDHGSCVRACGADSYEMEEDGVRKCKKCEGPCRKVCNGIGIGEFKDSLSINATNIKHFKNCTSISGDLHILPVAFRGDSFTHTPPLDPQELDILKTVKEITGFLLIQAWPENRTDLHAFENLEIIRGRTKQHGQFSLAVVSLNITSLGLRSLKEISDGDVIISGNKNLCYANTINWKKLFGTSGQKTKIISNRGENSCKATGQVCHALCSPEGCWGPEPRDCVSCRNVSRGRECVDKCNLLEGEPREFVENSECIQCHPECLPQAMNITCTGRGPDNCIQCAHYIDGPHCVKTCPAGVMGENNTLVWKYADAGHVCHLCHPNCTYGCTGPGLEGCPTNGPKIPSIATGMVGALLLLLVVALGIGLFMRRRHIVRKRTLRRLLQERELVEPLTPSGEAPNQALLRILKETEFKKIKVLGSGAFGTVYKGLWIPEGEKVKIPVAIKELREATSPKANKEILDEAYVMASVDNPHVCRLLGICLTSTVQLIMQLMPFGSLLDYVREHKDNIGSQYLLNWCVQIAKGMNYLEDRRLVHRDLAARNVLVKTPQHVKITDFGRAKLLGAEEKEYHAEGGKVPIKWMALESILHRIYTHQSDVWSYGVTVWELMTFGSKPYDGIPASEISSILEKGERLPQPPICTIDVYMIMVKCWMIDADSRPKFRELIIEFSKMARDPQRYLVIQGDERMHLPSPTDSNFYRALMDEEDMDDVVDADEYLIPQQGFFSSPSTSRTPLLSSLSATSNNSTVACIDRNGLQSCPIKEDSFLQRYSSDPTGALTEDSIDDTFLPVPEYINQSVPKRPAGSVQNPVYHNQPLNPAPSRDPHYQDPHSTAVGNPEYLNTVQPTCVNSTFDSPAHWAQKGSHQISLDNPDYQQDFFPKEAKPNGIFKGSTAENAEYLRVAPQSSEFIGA
In short: (§1)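 BaF3 cells stably transfected with the mutant EGFR were treated for 2 h across a range of compound concentrations, then stimulated with EGF for 15 min. Cell lysates were collected, and EGFR phosphorylation was read out by Western blot.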

[7] = system: Epidermal growth factor receptor (Homo sapiens), P00533 [UNDEFINED MUTATION]; experiment: Inhibition of EGFR 19D/T790M/C797S mutant (unknown origin) expressed in mouse BAF3 cells assessed as reduction in EGF-induced receptor phosphorylation preincubated for 2 hrs followed by EGF stimulation for 15 mins by Western blot analysis; type: cell-based; in short: as §1
Epidermal growth factor receptor (Homo sapiens), P00533 [UNDEFINED MUTATION], sequence (P00533 whole entry, looked up, stated change not applied): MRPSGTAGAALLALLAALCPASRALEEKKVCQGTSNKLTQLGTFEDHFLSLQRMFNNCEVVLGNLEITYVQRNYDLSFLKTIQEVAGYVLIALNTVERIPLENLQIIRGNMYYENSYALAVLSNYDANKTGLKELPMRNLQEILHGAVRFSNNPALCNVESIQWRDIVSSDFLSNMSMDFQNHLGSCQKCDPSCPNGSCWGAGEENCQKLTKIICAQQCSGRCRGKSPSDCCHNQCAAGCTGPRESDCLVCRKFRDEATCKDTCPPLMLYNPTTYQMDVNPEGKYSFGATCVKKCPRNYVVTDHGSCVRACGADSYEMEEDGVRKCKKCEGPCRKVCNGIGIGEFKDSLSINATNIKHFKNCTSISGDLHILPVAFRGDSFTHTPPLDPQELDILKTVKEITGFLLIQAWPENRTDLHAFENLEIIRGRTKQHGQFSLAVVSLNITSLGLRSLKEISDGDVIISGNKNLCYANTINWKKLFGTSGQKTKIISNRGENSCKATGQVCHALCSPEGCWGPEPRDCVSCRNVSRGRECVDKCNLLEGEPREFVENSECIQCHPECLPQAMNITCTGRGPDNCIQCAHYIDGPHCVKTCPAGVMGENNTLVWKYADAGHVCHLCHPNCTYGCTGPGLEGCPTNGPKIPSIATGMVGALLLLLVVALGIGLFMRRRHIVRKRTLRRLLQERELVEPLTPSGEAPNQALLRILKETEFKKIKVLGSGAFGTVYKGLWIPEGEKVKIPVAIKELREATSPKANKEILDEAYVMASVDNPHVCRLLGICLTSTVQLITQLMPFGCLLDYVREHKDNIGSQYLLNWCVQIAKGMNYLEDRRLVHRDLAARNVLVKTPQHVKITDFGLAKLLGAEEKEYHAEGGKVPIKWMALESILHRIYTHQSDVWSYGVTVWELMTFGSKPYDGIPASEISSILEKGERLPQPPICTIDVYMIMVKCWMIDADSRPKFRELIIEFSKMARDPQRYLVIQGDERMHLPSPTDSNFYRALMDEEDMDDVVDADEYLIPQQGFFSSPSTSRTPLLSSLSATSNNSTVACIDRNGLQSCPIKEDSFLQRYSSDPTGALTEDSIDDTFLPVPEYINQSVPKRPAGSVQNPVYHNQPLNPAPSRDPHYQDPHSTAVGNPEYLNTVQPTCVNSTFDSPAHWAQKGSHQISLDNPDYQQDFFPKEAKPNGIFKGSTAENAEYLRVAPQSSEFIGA

A-431 = experiment: Antiproliferative activity against human A431 cells harboring wild type EGFR after 72 hrs by resazurin dye based assay; type: functional, cell-based; settings: A-431, 72 h
BaF3 [8] = experiment: Antitumor activity against mouse BAF3 cells harboring EGFR 19D/T790M/C797S mutant implanted in Balb/c mouse assessed as tumor growth inhibition at 10 mg/kg, ip administered twice daily for 10 days relative to control; type: functional; settings: 240 h, read-out: TGI
In short: (§2)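 BALB/c mice with established BaF3-EGFR19D/T790M/C797S xenografts (n = 6); 10 mg/kg in 0.5% HPMC ip twice daily for 10 days versus vehicle. Relative tumor volume and body weight recorded every 2–3 days. TGI taken on the final treatment day versus control; Student's t test.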

Mus musculus [9] = experiment: Toxicity in Balb/c mouse implanted with mouse BAF3-EGFR 19D/T790M/C797S mutant cells assessed as change in body weight at 10 mg/kg, ip administered twice daily for 10 days measured every 2 to 3 days during compound dosing; type: organism-based; settings: in vivo; in short: as §2
Mus musculus [10] = experiment: In vivo inhibition of EGFR phosphorylation in tumor of Balb/c mouse implanted with mouse BAF3-EGFR 19D/T790M/C797S mutant cells at 10 mg/kg, ip administered twice daily for 10 days by H and E staining based IHC analysis; type: functional, organism-based
In short: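 Xenograft tumor sections taken from the 10 mg/kg ip twice-daily treated mice and controls. Sections stained with H&E and anti-p-EGFR antibody. p-EGFR labeling quantified as relative integrated optical density; Student's t test versus control.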

| Compound | IC50 (BaF3 [1]) [nM] | IC50 (BaF3 [2]) [nM] | IC50 (NCI-H1975) [nM] | IC50 (A-431) [nM] | further results |
| --- | --- | --- | --- | --- | --- |
| N#Cc1ccc(O)c(-c2nc(NCc3cnccn3)c3ccccc3n2)c1 |  |  |  |  | IC50 [3]: 367 nM; IC50 [4]: 85.2 nM |
| O=C(Nc1nccs1)C(c1cc(F)ccc1O)N1Cc2ccccc2C1=O (centres undefined) |  |  |  |  | inhibition in vivo at 60 mg/kg (BaF3 [5]): 22.3% |
| C=CC(=O)Nc1cc(Nc2nccc(-c3cn(C)c4ccccc34)n2)c(OC)cc1N(C)CCN(C)C [OSIMERTINIB] | 5150 | 4610 | […] | […] |  |

The next lines start with results.

| IC50 (BaF3 [1]) [nM] | IC50 (BaF3 [2]) [nM] | IC50 (NCI-H1975) [nM] | Compound | IC50 (A-431) [nM] | further results |
| --- | --- | --- | --- | --- | --- |
| 420 | 260 | 1090 | COc1cc(N2CCC(N3CCN(C)CC3)CC2)ccc1Nc1ncc(Cl)c(Nc2ccccc2P(C)(C)=O)n1 [BRIGATINIB] |  |  |
| 510 | 320 | 310 | CCC(=O)N[C@H]1CC[C@H](N2C(=O)N(c3ccccc3Cl)Cc3cnc(Nc4ccc(N5CCN(C)CC5)c(C)c4)nc32)CC1 | 270 | inhibition [6]: Dose-dependent effect; inhibition [7]: Dose-dependent effect; inhibition in vivo at 10 mg/kg (BaF3 [8]): 42.2%; Activity (Mus musculus [9]): Non-Toxic; inhibition (Mus musculus [10]): Active |
